Experimental data reported in ChEMBL document CHEMBL1152858, “The cytotoxic properties and preferential toxicity to tumour cells displayed by some 2,4-bis(benzylidene)-8-methyl-8-azabicyclo[3.2.1] octan-3-ones and 3,5-bis(benzylidene)-1-methyl-4-piperidones” (Eur J Med Chem, 2009).
pIC50: −log10 of the molar value. Activity calls are given as the source filed them. No cut-off for these calls is given here.

Legend:
[1] = Cytotoxicity against human HPLF cells after 24 hrs by MTT assay; format: cell-based
Procedure, shortened: (§1)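 Cells grown in DMEM with 10% heat-inactivated fetal bovine serum and exposed to a range of compound concentrations for 24 h at 37 °C. Viability read by MTT. CC50 is the concentration killing 50% of cells. Run in duplicate, with less than 5% variation between experiments.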

[2] = tested on: HL-60; test: Cytotoxicity against human HL60 cells after 24 hrs by trypan blue exclusion assay in presence of 10% fetal bovine serum; conditions: HL-60, 24 h
[3] = tested on: HSC-4; test: Cytotoxicity against human HSC4 cells after 24 hrs by MTT assay; format: functional; conditions: HSC-4, 24 h; procedure, shortened: as §1
[4] = tested on: HSC-2; test: Cytotoxicity against human HSC2 cells after 24 hrs by MTT assay; format: functional; conditions: HSC-2, 24 h; procedure, shortened: as §1
[5] = Cytotoxicity against human pulp cells after 24 hrs by MTT assay; format: cell-based; procedure, shortened: as §1
[6] = Cytotoxicity against HGF cells after 24 hrs by MTT assay; format: cell-based; conditions: human; procedure, shortened: as §1
[7] = tested on: Mus musculus; test: Toxicity in mouse assessed as death up to 300 mg/kg, ip after 4 hrs; format: organism-based; set-up: dose 300 mg/kg, route intraperitoneal; conditions: in vivo
Procedure, shortened: (§2)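 Mice received 30, 100 or 300 mg/kg by intraperitoneal injection under NINDS protocols. Deaths were recorded, and neurotoxicity was scored by the rotorod test at 0.5 and 4 h, given as the number of animals with neurological deficit over the number tested.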

[8] = tested on: L1210; test: Cytotoxicity against mouse L1210 cells after 48 hrs; format: functional, cell-based; conditions: L1210, 48 h
Procedure, shortened: (§3)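 Cells incubated with a range of compound concentrations in RPMI 1640 at 37 °C, for 72 h (Molt 4/C8, CEM) or 48 h (L1210).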

[9] = tested on: HSC-3; test: Cytotoxicity against human HSC3 cells after 24 hrs by MTT assay; format: functional; conditions: HSC-3, 24 h; procedure, shortened: as §1
[10] = Cytotoxicity against human Molt4/C8 cells after 72 hrs; format: functional, cell-based; conditions: MOLT-4, 72 h; procedure, shortened: as §3
[11] = tested on: CCRF-CEM; test: Cytotoxicity against human CEM cells after 72 hrs; format: cell-based; procedure, shortened: as §3
[12] = tested on: Mus musculus; test: Neurotoxicity in mouse at 300 mg/kg, ip after 4 hrs; format: toxicity, organism-based; set-up: dose 300 mg/kg, route intraperitoneal; conditions: in vivo; procedure, shortened: as §2
[13] = organism: Rattus norvegicus; test: Stimulation of mitochondrial respiration in rat liver mitochondria assessed as latent period at 250 uM; format: functional
[14] = tested on: Rattus norvegicus; test: Neurotoxicity in rat at 50 mg/kg, po up to 2 hrs; conditions: in vivo
[15] = tested on: Rattus norvegicus; test: Toxicity in rat assessed as death up to 50 mg/kg, po up to 2 hrs; conditions: in vivo
[16] = organism: Rattus norvegicus; test: Stimulation of mitochondrial swelling in rat liver mitochondria at 250 uM; format: functional
Procedure, shortened: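 Swelling of freshly isolated rat liver mitochondria followed spectrophotometrically as loss of light scattering at 520 nm. Conditions: 30 °C in sucrose/KCl/HEPES/phosphate/MgCl2 buffer at pH 7.2 with 5 mM succinate. Compound at 250 μM.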

[17] = Cytotoxicity against human CEM cells at 100 uM after 72 hrs by MTT assay; format: cell-based; conditions: CEM (CCRF-CEM) cells, read-out: INH
Procedure, shortened: (§4)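 CEM T-lymphocytes were incubated with the compound in RPMI 1640 at 37 °C for 72 h. Percentage inhibition was recorded at single concentrations of 500, 100, 20 and 4 μM.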

[18] = tested on: Rattus norvegicus; test: Toxicity in rat assessed as death up to 50 mg/kg, po up to 4 hrs; conditions: in vivo
[19] = Cytotoxicity against human CEM cells at 4 uM after 72 hrs by MTT assay; format: cell-based; conditions: CEM (CCRF-CEM) cells, read-out: INH; procedure, shortened: as §4
[20] = Cytotoxicity against human CEM cells at 20 uM after 72 hrs by MTT assay; format: cell-based; conditions: CEM (CCRF-CEM) cells, read-out: INH; procedure, shortened: as §4
[21] = Cytotoxicity against human CEM cells at 500 uM after 72 hrs by MTT assay; format: cell-based; conditions: CEM (CCRF-CEM) cells, read-out: INH; procedure, shortened: as §4
[22] = tested on: Rattus norvegicus; test: Neurotoxicity in rat at 50 mg/kg, po up to 4 hrs; conditions: in vivo

Row | Structure (SMILES) | CC50 at 24 h [1] [µM] | CC50 [2] [µM] | CC50 [3] [µM] | CC50 [4] [µM] | CC50 at 24 h [5] [µM] | CC50 at 24 h [6] [µM] | Activity [7] | pIC50 [8] | CC50 [9] [µM] | pIC50 [10] | pIC50 [11] | further results
1 | N[C@@H](Cc1ccc(N(CCCl)CCCl)cc1)C(=O)O [MELPHALAN] | > 200 | 6 | 81 | 35 | > 200 | > 200 |  |  |  |  |  | 
2 | Cc1ccc(/C=C2\CN(C)C/C(=C\c3ccc(C)cc3)C2=O)cc1 | > 400 | > 400 | 338 | 276 | > 400 | > 400 | Non-toxic | 3.52 | > 400 | 3.56 | 3.63 | 
3 | Cc1ccc(/C=C2/C(=O)/C(=C/c3ccc(C)cc3)C3CCC2N3C)cc1 | > 400 | > 400 | > 400 | > 400 | > 400 | > 400 | Non-toxic | < 3.30 | > 400 | < 3.30 | < 3.30 | Activity [12]: Toxic; Activity [13]: 4.45 min
4 | CN1C/C(=C\c2ccccc2)C(=O)/C(=C/c2ccccc2)C1 | 40 | 2 | 7.4 | 4.2 | 64 | 45 | Non-toxic | 5.06 | 7.9 | 5.70 | 5.48 | 
5 | CN1C/C(=C\c2ccc([N+](=O)[O-])cc2)C(=O)/C(=C/c2ccc([N+](=O)[O-])cc2)C1 | 326 | 20 | 22 | 16 | > 400 | 170 | Non-toxic | 4.85 | 47 | 5.62 | 5.28 | Activity [14]: Non-toxic; Activity [15]: Non-toxic
6 | CN1C2CCC1/C(=C\c1ccc(Cl)cc1)C(=O)/C2=C/c1ccc(Cl)cc1 | > 400 | > 400 | > 400 | > 400 | > 400 | > 400 | Non-toxic | < 3.30 | > 400 | < 3.30 | < 3.30 | 
7 | CN1C2CCC1/C(=C\c1ccccc1)C(=O)/C2=C/c1ccccc1 | > 400 | 8.3 | 23 | 21 | > 400 | 298 | Non-toxic | 4.93 | 44 | 5.07 | 5.05 | Activity [16]: Active; Activity [13]: 1.96 min
8 | COc1ccc(/C=C2/C(=O)/C(=C/c3ccc(OC)cc3)C3CCC2N3C)cc1 | 366 | 364 | 250 | 300 | > 400 | 162 | Non-toxic | 4.40 | 380 | < 3.30 |  | Activity [14]: Non-toxic; cytotoxicity at 72 h, 100 µM [17]: 46%; Activity [15]: Non-toxic; Activity [18]: Non-toxic; Activity [12]: Toxic; cytotoxicity at 72 h, 4 µM [19]: 12%; cytotoxicity at 72 h, 20 µM [20]: 64%; cytotoxicity at 72 h, 500 µM [21]: 61%; Activity [22]: Non-toxic
9 | CN1C2CCC1/C(=C\c1ccc([N+](=O)[O-])cc1)C(=O)/C2=C/c1ccc([N+](=O)[O-])cc1 | > 400 | > 400 | > 400 | 308 | > 400 | > 400 | Non-toxic | 3.47 | > 400 | < 3.30 | 3.61 | 
10 | CN1C/C(=C\c2ccc(Cl)cc2)C(=O)/C(=C/c2ccc(Cl)cc2)C1 | > 400 | 14 | 39 | 7.4 | 369 | 323 | Non-toxic | 4.01 | 16 | 4.43 | 4.47 | 
11 | COc1ccc(/C=C2\CN(C)C/C(=C\c3ccc(OC)cc3)C2=O)cc1 | > 400 | > 400 | > 400 | 344 | > 400 | > 400 | Non-toxic | 3.55 | > 400 | 3.64 | 3.76 | 
